Experimental data published in ChEMBL document CHEMBL4689842, “EUbOPEN Chemogenomics Library wave 1” (2021).

System: HEK-293T
Test: Multiplex assay against HEK293T;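 for Population Tubulin-Different-Phenotype (%): share of the cells with healthy nuclei that show this phenotype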
Type: toxicity, cell-based
Conditions: human
Outline: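 Live cells carried four stains from seeding: Hoechst33342, BioTracker Green Microtubule Cytoskeleton Dye, MitoTracker Red and Annexin V Alexa Fluor 680. They were imaged on a CQ1 microscope at 37°C and 5% CO2 after compound addition. Using CellPathfinder machine-learning gating, cells were split into Hoechst high-intensity objects or normal cells, normal cells into healthy, pyknosed or fragmented nuclei, and pyknosed cells into mitotic or apoptotic; tubulin, mitochondrial-mass and membrane-permeability phenotypes are per cents of healthy-nucleus cells.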

[1] = 12 h, 1 µM, compound concentration 1 uM, replicate 1
[2] = 12 h, 1 µM, compound concentration 1 uM, replicate 2
[3] = 12 h, 10 µM, compound concentration 10 uM, replicate 1
[4] = 12 h, 10 µM, compound concentration 10 uM, replicate 2
[5] = 24 h, 1 µM, compound concentration 1 uM, replicate 1
[6] = 24 h, 1 µM, compound concentration 1 uM, replicate 2
[7] = 24 h, 10 µM, compound concentration 10 uM, replicate 1
[8] = 24 h, 10 µM, compound concentration 10 uM, replicate 2
[9] = 48 h, 1 µM, compound concentration 1 uM, replicate 1
[10] = 48 h, 1 µM, compound concentration 1 uM, replicate 2
[11] = 48 h, 10 µM, compound concentration 10 uM, replicate 1
[12] = 48 h, 10 µM, compound concentration 10 uM, replicate 2

Cc1cc2c(cc1N1C(=O)c3cccc4c(CCCO)ccc(c34)C1=O)n(C)c(=O)n2C
Population Apoptotic (%) [1]: 38% | Population Fragmented Nuclei (%) [1]: 14% | Population Healthy Nuclei (%) [1]: 44% | Population Hoechst High Intensity Objects (%) [1]: 16% | Population Membrane Permeable-Phenotype (%) [1]: 4% | Population Mitochondria Different-Phenotype (%) [1]: 77% | Population Mitotic Cells (%) [1]: 61% | Population Normal (%) [1]: 83% | Population Pyknosed Nuclei (%) [1]: 41% | Population Tubulin-Different-Phenotype (%) [1]: 47% | Total Cell Count [1]: 307 | Population Apoptotic (%) [2]: 12% | Population Fragmented Nuclei (%) [2]: 5% | Population Healthy Nuclei (%) [2]: 50% | Population Hoechst High Intensity Objects (%) [2]: 6% | Population Membrane Permeable-Phenotype (%) [2]: 5% | Population Mitochondria Different-Phenotype (%) [2]: 15% | Population Mitotic Cells (%) [2]: 87% | Population Normal (%) [2]: 93% | Population Pyknosed Nuclei (%) [2]: 44% | Population Tubulin-Different-Phenotype (%) [2]: 22% | Total Cell Count [2]: 170 | Population Apoptotic (%) [3]: 53% | Population Fragmented Nuclei (%) [3]: 7% | Population Healthy Nuclei (%) [3]: 43% | Population Hoechst High Intensity Objects (%) [3]: 9% | Population Membrane Permeable-Phenotype (%) [3]: 10% | Population Mitochondria Different-Phenotype (%) [3]: 92% | Population Mitotic Cells (%) [3]: 46% | Population Normal (%) [3]: 90% | Population Pyknosed Nuclei (%) [3]: 48% | Population Tubulin-Different-Phenotype (%) [3]: 94% | Total Cell Count [3]: 302 | Population Apoptotic (%) [4]: 38% | Population Fragmented Nuclei (%) [4]: 2% | Population Healthy Nuclei (%) [4]: 45% | Population Hoechst High Intensity Objects (%) [4]: 4% | Population Membrane Permeable-Phenotype (%) [4]: 11% | Population Mitochondria Different-Phenotype (%) [4]: 82% | Population Mitotic Cells (%) [4]: 61% | Population Normal (%) [4]: 95% | Population Pyknosed Nuclei (%) [4]: 51% | Population Tubulin-Different-Phenotype (%) [4]: 96% | Total Cell Count [4]: 359 | Population Apoptotic (%) [5]: 50% | Population Fragmented Nuclei (%) [5]: 13% | Population Healthy Nuclei (%) [5]: 44% | Population Hoechst High Intensity Objects (%) [5]: 12% | Population Membrane Permeable-Phenotype (%) [5]: 4% | Population Mitochondria Different-Phenotype (%) [5]: 61% | Population Mitotic Cells (%) [5]: 49% | Population Normal (%) [5]: 87% | Population Pyknosed Nuclei (%) [5]: 41% | Population Tubulin-Different-Phenotype (%) [5]: 44% | Total Cell Count [5]: 295 | Population Apoptotic (%) [6]: 13% | Population Fragmented Nuclei (%) [6]: 5% | Population Healthy Nuclei (%) [6]: 75% | Population Hoechst High Intensity Objects (%) [6]: 2% | Population Membrane Permeable-Phenotype (%) [6]: 9% | Population Mitochondria Different-Phenotype (%) [6]: 11% | Population Mitotic Cells (%) [6]: 86% | Population Normal (%) [6]: 97% | Population Pyknosed Nuclei (%) [6]: 18% | Population Tubulin-Different-Phenotype (%) [6]: 22% | Total Cell Count [6]: 194 | Population Apoptotic (%) [7]: 63% | Population Fragmented Nuclei (%) [7]: 12% | Population Healthy Nuclei (%) [7]: 54% | Population Hoechst High Intensity Objects (%) [7]: 11% | Population Membrane Permeable-Phenotype (%) [7]: 6% | Population Mitochondria Different-Phenotype (%) [7]: 87% | Population Mitotic Cells (%) [7]: 36% | Population Normal (%) [7]: 88% | Population Pyknosed Nuclei (%) [7]: 32% | Population Tubulin-Different-Phenotype (%) [7]: 91% | Total Cell Count [7]: 306 | Population Apoptotic (%) [8]: 47% | Population Fragmented Nuclei (%) [8]: 5% | Population Healthy Nuclei (%) [8]: 63% | Population Hoechst High Intensity Objects (%) [8]: 3% | Population Membrane Permeable-Phenotype (%) [8]: 3% | Population Mitochondria Different-Phenotype (%) [8]: 71% | Population Mitotic Cells (%) [8]: 52% | Population Normal (%) [8]: 96% | Population Pyknosed Nuclei (%) [8]: 30% | Population Tubulin-Different-Phenotype (%) [8]: 90% | Total Cell Count [8]: 377 | Population Apoptotic (%) [9]: 47% | Population Fragmented Nuclei (%) [9]: 22% | Population Healthy Nuclei (%) [9]: 28% | Population Hoechst High Intensity Objects (%) [9]: 14% | Population Membrane Permeable-Phenotype (%) [9]: 2% | Population Mitochondria Different-Phenotype (%) [9]: 33% | Population Mitotic Cells (%) [9]: 52% | Population Normal (%) [9]: 85% | Population Pyknosed Nuclei (%) [9]: 49% | Population Tubulin-Different-Phenotype (%) [9]: 29% | Total Cell Count [9]: 321 | Population Apoptotic (%) [10]: 33% | Population Fragmented Nuclei (%) [10]: 14% | Population Healthy Nuclei (%) [10]: 79% | Population Hoechst High Intensity Objects (%) [10]: 2% | Population Membrane Permeable-Phenotype (%) [10]: 10% | Population Mitochondria Different-Phenotype (%) [10]: 7% | Population Mitotic Cells (%) [10]: 66% | Population Normal (%) [10]: 97% | Population Pyknosed Nuclei (%) [10]: 5% | Population Tubulin-Different-Phenotype (%) [10]: 22% | Total Cell Count [10]: 270 | Population Apoptotic (%) [11]: 75% | Population Fragmented Nuclei (%) [11]: 19% | Population Healthy Nuclei (%) [11]: 64% | Population Hoechst High Intensity Objects (%) [11]: 8% | Population Membrane Permeable-Phenotype (%) [11]: 5% | Population Mitochondria Different-Phenotype (%) [11]: 59% | Population Mitotic Cells (%) [11]: 25% | Population Normal (%) [11]: 91% | Population Pyknosed Nuclei (%) [11]: 16% | Population Tubulin-Different-Phenotype (%) [11]: 71% | Total Cell Count [11]: 323 | Population Apoptotic (%) [12]: 57% | Population Fragmented Nuclei (%) [12]: 15% | Population Healthy Nuclei (%) [12]: 75% | Population Hoechst High Intensity Objects (%) [12]: 3% | Population Membrane Permeable-Phenotype (%) [12]: 3% | Population Mitochondria Different-Phenotype (%) [12]: 41% | Population Mitotic Cells (%) [12]: 42% | Population Normal (%) [12]: 96% | Population Pyknosed Nuclei (%) [12]: 9% | Population Tubulin-Different-Phenotype (%) [12]: 79% | Total Cell Count [12]: 482
